NPY1 pot ag: potentiates or activates human NPY-Y1 receptor; P25929; NPY-Y1 expressing cells, potentiator/agonist activation; activation, % at 3.6 µM; 0.37% of 220,000 active; in the data active means activation above about 33%, passing the limit was not always enough;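 further: cells stimulated with NPY at EC10 then isoproterenol at EC100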
WT yeast gro inh: growth inhibition of WT yeast, mitochondrial fusion screen; inhibition, % at 10 µM; 2.1% of 190,000 active; mitochondrial fusion phenotypic screen, WT strain; in the data active means inhibition above about 58%; tested in S. cerevisiae
RAM network inh: inhibitors of the yeast RAM network. S. cerevisiae dse1pr::URA3 reporter, 5-FOA growth OD615, 2 d; analog-sensitive cbk1-as2 kinase mutant strain. inhibition, % at 50 µM. 1.8% of 190,000 active. AID 868;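 active means inhibition above a set limit, 3 SD over mean compound inhibition, cut at about 8.4% in these data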;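 further: inhibition rescues growth on 5-FOA so higher OD means more RAM inhibition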
NPY Y1 blocker: blocks the human neuropeptide Y Y1 receptor. HEK293-CNG Y1 cells, membrane potential fluorescence; NPY at EC95, then isoproterenol. inhibition, % at 3.6 µM. 1% of 200,000 active. AID 1040;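 active means inhibition above the campaign mean inhibition of all tested compounds plus 3 SD, cut at about 20% in these data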
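Test system – HEK293 Y1/CNG channel cell line · Also added – NPY agonist 25 nM, then isoproterenol 1 µM plus Ro 20-1724 25 µM · Compound dosing – one concentration, 3.6 µM, in 0.4% DMSO · Schedule – compound incubation 1 h at room temperature, readout 45 min post-stimulation · Technique – fluorescence, membrane potential probe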
NPY Y2 blocker: antagonists of human neuropeptide Y receptor Y2. P49146. NPY-Y2 expressing cells, antagonist mode. inhibition, % at 2.7 µM. 0.99% of 140,000 active; in the data active means inhibition above about 17%
Target sequence (P49146 whole entry, looked up): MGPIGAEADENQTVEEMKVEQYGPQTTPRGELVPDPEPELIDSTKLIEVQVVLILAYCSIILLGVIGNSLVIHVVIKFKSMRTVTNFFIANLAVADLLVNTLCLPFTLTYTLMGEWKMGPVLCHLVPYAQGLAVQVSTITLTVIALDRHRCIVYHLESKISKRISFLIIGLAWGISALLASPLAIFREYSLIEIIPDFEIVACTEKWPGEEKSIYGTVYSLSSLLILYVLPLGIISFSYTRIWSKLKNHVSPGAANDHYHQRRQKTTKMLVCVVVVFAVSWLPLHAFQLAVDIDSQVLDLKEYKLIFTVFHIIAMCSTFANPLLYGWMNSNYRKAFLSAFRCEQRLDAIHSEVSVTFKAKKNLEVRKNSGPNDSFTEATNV
NPY-Y2 PAM-ag: human NPY-Y2 potentiation or agonism, primary screen; cells expressing NPY-Y2, potentiator/agonist read-out; activation, % at 3.6 µM; 0.45% of 220,000 active; AID 1359; in the data active means activation above about 27%;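 further: cells stimulated with NPY near EC25 plus isoproterenol at EC100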
Hits are given with their value; n = inactive; x = no result shown. A selection: hits, their analogues and other compounds. The true share with any hit is near 4.9%.

SMILES	NPY1 pot ag	WT yeast gro inh	RAM network inh	NPY Y1 blocker	NPY Y2 blocker	NPY-Y2 PAM-ag
COc1ccc(-n2c(C)cc(/C=C3\C(=O)NN(c4ccccc4)C3=O)c2C)cc1	n	n	n	n	n	n
CCOC(=O)CSc1n[nH]c(-c2cccnc2)n1	n	95	n	n	n	n
O=C(NCCc1ccccc1)c1ccc2c(c1)N(Cc1ccccc1)C(=O)CS2=O (configuration not stated)	n	n	n	n	n	n
Cc1ccc(NC(=S)N(Cc2cccc(Br)c2)CC2CCC(C(=O)O)CC2)cc1Cl (configuration not stated)	n	64	n	n	x	n
C=CCOc1ccc2c(c1)c(S(=O)(=O)c1ccc(C)cc1)cn2COC	n	n	9.9	n	n	n
NC1=NC(=Nc2ccc(Cl)cc2)c2ccccc21	n	n	n	n	n	n
O=C(COC(=O)c1cc(-c2cccs2)nc2ccccc12)NCc1ccco1	n	n	n	n	n	n
COCCn1c(SCC(=O)Nc2cccc(C(=O)OC)c2)nc2ccccc2c1=O	n	n	8.8	n	n	n
CC1(c2ccccc2)CC(C)(C)N(C(=O)CSc2nnc(N)s2)c2ccccc21 (configuration not stated)	n	n	n	n	n	n
COc1cc(/C=c2\sc3nc(=O)c(-c4ccccc4)nn3c2=O)ccc1OCCC(C)C	n	n	n	n	n	n
COc1ccc(/C=N/NC(=O)C2(C)NC(C)(C)Cc3ccccc32)cc1 (configuration not stated)	n	n	n	n	x	n
COc1ccc(CC(=O)N2CCN(c3ccc(C4=NNC(=O)CC4C)cc3)CC2)cc1 (configuration not stated)	n	n	n	79.3	82.9	n
O=C(NCCCN1CCOCC1)c1ccccc1-c1ccccc1	n	74.5	n	n	n	n
CN(C)CCCn1c(-c2ccccc2)nc(=S)c2c1CCCC2	n	n	n	n	n	n
COc1cccc(C(C(=O)NC2CCCC2)N(Cc2ccco2)C(=O)c2ccco2)c1OC (configuration not stated)	n	n	n	n	n	n
CCOC(=O)C1CCCN(Cc2c(C(=O)N3CCCCC3)nc3c(C)cccn23)C1 (configuration not stated)	n	n	n	n	x	n
CCOC(=O)c1ccc(Cl)c(S(=O)(=O)N2CCCC2)c1	n	n	n	n	x	n
COc1ccc(C2C=C(c3ccc(C)cc3)Nc3ncnn32)cc1 (configuration not stated)	n	n	n	n	n	n
CC(=O)N1CCC(O)(c2cccc(C(F)(F)F)c2)CC1	n	96	n	n	n	n
CCOC(=O)C(C(=O)OCC)C(C)(C)/C(C)=N\Nc1ccc([N+](=O)[O-])cc1[N+](=O)[O-]	n	n	9.0	n	n	n
COC(=O)CSc1cc(C(F)(F)F)nc(-c2ccccn2)n1	n	n	n	n	n	n
CSCCC(NC(=O)C12CC3CC(CC(C3)C1)C2)C(=O)OCC(=O)c1ccccc1 (configuration not stated)	n	n	n	n	n	n
Cc1noc(C)c1C(c1ccccc1)S(=O)(=O)c1ccccc1 (configuration not stated)	n	n	n	n	n	n
Cc1cccc(OCc2n[nH]c(=S)n2C2CCCCC2)c1	n	67	n	n	n	n
CC(C)N(C(=S)NC1CC2CCC1C2)c1ccccc1 (configuration not stated)	n	65	n	n	x	n
SMILES	NPY1 pot ag	WT yeast gro inh	RAM network inh	NPY Y1 blocker	NPY Y2 blocker	NPY-Y2 PAM-ag
Nc1nonc1C(=O)NCCNCc1c(OCc2ccccc2F)ccc2ccccc12	n	n	n	34	50	n
c1csc(COc2ccccc2CNC2CCCCC2)c1	n	n	n	23.5	31.4	n
O=C(CCSCc1ccc(Cl)cc1)NCc1ccco1	n	n	n	n	x	n
CS(=O)(=O)c1cnc(-c2ccccc2)nc1Oc1ccc(Cl)cc1	n	n	n	n	n	n
O=C(CCN1C(=O)/C(=C/c2ccccc2)SC1=S)NNC(=O)c1ccncc1	n	n	8.8	n	x	n
CCCCCOC(=O)c1ccc(NC(=O)c2ccco2)cc1	n	70	n	n	n	n
Cc1cc(C)n(Cc2ccc(Cl)cc2Cl)c(=O)c1S(=O)(=O)c1ccccc1	n	n	8.9	n	n	n
Cn1cccc1/C=N/n1c(-c2ccc(Cl)cc2Cl)n[nH]c1=S	n	71	n	n	n	n
Cc1cc(C)c2c(c1)/C(=C/C(=O)c1ccc(Br)s1)C(=O)N2	n	87	n	n	n	n
Cc1[nH]n(-c2ccccc2)c(=O)c1/C=N/N(c1ccccc1)c1ccccc1	n	n	n	n	x	n
O=C1/C(=C/c2ccncc2)CCC/C1=C\c1ccncc1	n	64	n	n	x	n
O=C(OCc1ccccc1)/C(=C/c1ccc(Cl)cc1)NC(=O)c1ccccc1Cl	n	n	9.2	n	n	n
CC1CCc2c(C(=O)Oc3cccc(-n4cnnn4)c3)csc2C1 (configuration not stated)	n	61	n	n	n	n
Cc1ccccc1OCC(O)CN1CCCCC1 (configuration not stated)	89	n	n	n	x	64
COc1ccc(CCN(C(=O)C(F)(F)F)C(C(=O)NC2CCCCC2)c2cccs2)cc1 (configuration not stated)	n	n	n	n	n	n
CC1(C)CC(=O)C(N=Nc2cc3c(cc2[N+](=O)[O-])OCCO3)=C(O)C1	n	n	9.5	n	x	n
CCCNC(=O)Cn1c2ccccc2c2nc(=O)cc(C)n21	n	n	n	n	n	n
COc1ccccc1NC(=O)COC(=O)c1ccc([N+](=O)[O-])s1	n	95	n	n	x	n
COc1ccc(-c2cc(=O)c3ccccc3s2)cc1	n	n	8.8	n	n	n
CC1=C(C(=O)Nc2ccccn2)C(c2cn(C)nc2C)C2=C(CCCC2=O)N1 (configuration not stated)	n	n	n	n	x	n
Cc1onc(-c2ccccc2)c1C(=O)OCC(=O)NCc1ccc(F)cc1	n	n	8.5	n	x	n
Cc1cc(Cl)ccc1N=C1N=C(N)c2ccccc21	n	n	8.9	n	n	n
CCC(C(=O)OCC(=O)Nc1ccc(C(N)=O)cc1)c1ccccc1 (configuration not stated)	n	n	n	n	x	n
CCn1c(SCc2nc3ccccc3c(=O)[nH]2)nc2ccccc2c1=O	n	n	n	n	n	n
O=C(CCSc1nc(-c2ccco2)cc(C(F)(F)F)n1)NCc1cccs1	n	n	10.2	n	n	n
c1ccc(-c2noc(-c3cccc4ccccc34)n2)cc1	n	66.8	n	n	n	n
COc1ccccc1NC1=C(Cl)C(=O)N(C2CCCCC2)C1=O	n	70.0	n	n	n	n
CCOc1ccc(-c2cc(C(=O)Nc3ccc4c(c3)OCCO4)c3ccccc3n2)cc1	n	n	n	27	n	n

Assay outcomes: PubChem BioAssay, several laboratories
